Assay results taken from ChEMBL document CHEMBL4715734, “Discovery of the Potent and Selective M1 PAM-Agonist N-[(3R,4S)-3-Hydroxytetrahydro-2H-pyran-4-yl]-5-methyl-4-[4-(1,3-thiazol-4-yl)benzyl]pyridine-2-carboxamide (PF-06767832): Evaluation of Efficacy and Cholinergic Side Effects” (J Med Chem, 2016).

Assays:
[1] = fAUC (0 to 24 hrs) in rat at 30 mg/kg, po administered for 14 days; assay type: ADME, organism-based; conditions: in vivo, 336 h, time 14 day
Summary of the method: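 2-week repeat oral dosing in rats, 0.5% methylcellulose formulation; N=4/sex/dose; doses 3, 10, 30 (males)/15 (females) mg/kg; unbound exposures reported per dose and sex.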

[2] = target: T1, Muscarinic acetylcholine receptor M5 (Homo sapiens, UniProt P08912); assay: Positive allosteric modulation of human recombinant muscarinic M5 receptor stably expressed in CHO cells assessed as increase in Ach-induced accumulation of intracellular calcium level upto 10 uM incubated for 10 mins followed by addition of Ach at EC20 concentration by Fluo-8AM dye based FLIPR TETRA method
T1 sequence (P08912 whole entry): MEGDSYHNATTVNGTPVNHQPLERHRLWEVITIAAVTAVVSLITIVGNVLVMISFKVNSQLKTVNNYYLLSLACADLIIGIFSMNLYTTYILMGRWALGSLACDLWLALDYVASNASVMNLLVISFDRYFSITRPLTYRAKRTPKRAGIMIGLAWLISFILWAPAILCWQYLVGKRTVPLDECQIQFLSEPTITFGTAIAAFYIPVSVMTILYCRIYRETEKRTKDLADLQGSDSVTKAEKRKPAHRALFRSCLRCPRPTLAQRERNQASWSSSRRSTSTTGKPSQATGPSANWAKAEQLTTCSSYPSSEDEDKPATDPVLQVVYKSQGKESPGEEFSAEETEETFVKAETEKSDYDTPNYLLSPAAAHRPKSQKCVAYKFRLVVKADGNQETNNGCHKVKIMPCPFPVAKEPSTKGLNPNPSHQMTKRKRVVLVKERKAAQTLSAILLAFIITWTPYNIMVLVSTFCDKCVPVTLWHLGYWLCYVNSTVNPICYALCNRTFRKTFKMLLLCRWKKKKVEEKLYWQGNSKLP

[3] = Fraction unbound in cynomolgus monkey plasma; assay type: ADME, cell-free, Macaca fascicularis

fAUC [1]: 13.211 µM·h | Activity [2]: Not Active | Fu [3]: 3.2%
Structure (SMILES): Cc1cnc(C(=O)N[C@H]2CCOC[C@@H]2O)cc1Cc1ccc(-c2cscn2)cc1
